Test results taken from ChEMBL document CHEMBL1126896, “Preparation and anti-HIV activity of O-acylated heparin and dermatan sulfate derivatives with low anticoagulant effect” (J Med Chem, 1993).

Tests used:
[1] = test system: HuT78; assay: Giant-cell formation between persistently HIV-1 infected HUT-78 cells and uninfected MOLT-4 cells; type: functional, cell-based
Summary of the method: (§1)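 MOLT-4 cells were co-cultured with an equal number of HUT-78 cells persistently infected with HIV-1 IIIB or HIV-2 ROD, with varying compound concentrations. Syncytia were counted by flow cytofluorography after 24 h. EC50 is the concentration giving 50% protection against giant-cell formation.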

[2] = In vitro anticoagulant activity determined by clotting test of activated partial thromboplastin time (APTT) on a pool of human plasma; type: functional
Summary of the method: (§2)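 Activated partial thromboplastin time clotting test on pooled human plasma, run on an automatic coagulometer. Activities were calculated according to the European Pharmacopoeia.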

[3] = test system: Human immunodeficiency virus 1; assay: Antiviral activity against HIV-1 infected with HTLVIIIB (TIBO); type: functional, organism-based
[4] = test system: Simian immunodeficiency virus; assay: Antiviral activity against SIV; type: functional, organism-based
[5] = test system: Human immunodeficiency virus 1; assay: Antiviral activity against HIV-1 infected with HIV-1HE; type: functional, organism-based
[6] = test system: MT4; assay: Selectivity index for CC50 (cytotoxic concentration based on the reduction of the viability of mock-infected MT-4 cells) to that of EC50 against HIV-1; type: functional
Summary of the method: (§3)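 MT-4 cells at 3 × 10^5 cells/mL were infected with HIV-1 IIIB or HIV-2 ROD at 100 CCID50/mL, or mock-infected, alongside serial compound dilutions. Viability was read by MTT after 5 days at 37 °C. CC50 comes from mock-infected cells and EC50 from protection against cytopathicity. Index = CC50/EC50.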

[7] = test system: MT4; assay: Effective concentration to achieve 50% protection of MT-4 cells against the cytopathic effect of HIV-1; type: functional, cell-based
[8] = test system: MT4; assay: Effective concentration to achieve 50% protection of MT-4 cells against the cytopathic effect of HIV-2; type: functional, cell-based
[9] = test system: MT4; assay: Selectivity index for CC50 (cytotoxic concentration based on reduction of viability of mock-infected MT-4 cells) to that of EC50 against HIV-2; type: functional; summary of the method: as §3
[10] = test system: Human immunodeficiency virus 2; assay: Antiviral activity against HIV-2 infected with LAV-2 EHO; type: functional, organism-based
[11] = test system: Human immunodeficiency virus 2; assay: Antiviral activity against HIV-2 infected with LAV-2 ROD; type: functional, organism-based
[12] = test system: Human immunodeficiency virus 1; assay: Antiviral activity against HIV-1 infected with […]; type: functional, organism-based
[13] = test system: Human immunodeficiency virus 1; assay: Antiviral activity against HIV-1 infected with HTLVIIIB; type: functional, organism-based
[14] = In vitro anticoagulant activity was determined by the clotting test of activated partial thromboplastin time (APTT) on a pool of human plasma; 1-2; type: functional; summary of the method: as §2
[15] = test system: HuT78; assay: Giant-cell formation between persistently HIV-2 infected HUT-78 cells and uninfected MOLT-4 cells; type: functional, cell-based; summary of the method: as §1
[16] = Homo sapiens, HuT78, read-out: EC50
[17] = Homo sapiens, MT4, read-out: EC50

Row | EC50 [3] [µg/mL] | EC50 [4] [µg/mL] | EC50 [5] [µg/mL] | EC50 [10] [µg/mL] | EC50 [11] [µg/mL] | EC50 [12] [µg/mL] | EC50 [13] [µg/mL] | SMILES | EC50 [1, 16] [µg/mL] | APTT [2] [IU mg-1] | Selectivity index [6] | EC50 [7, 17] [µg/mL] | EC50 [8, 17] [µg/mL] | Selectivity index [9] | APTT [14] [IU mg-1] | EC50 ([1]; hut78) [µg/mL] | EC50 ([15]; hut78) [µg/mL] | EC50 ([7]; mt4) [µg/mL] | EC50 ([8]; mt4) [µg/mL] | EC50 [15, 16] [µg/mL]
1 | 0.6 | 7.4 | 1.5 | 4.3 | 2.2 | 1.3 | 0.5 | CC(=O)OC/C(=C\C(=O)[O-])OC1OC(COS(=O)(=O)[O-])C(OC2OC(C(=O)[O-])C(OC3OC(COS(=O)(=O)[O-])C(OC4OC(C(=O)[O-])C(OC5OC(CS(=O)(=O)[O-])C(O)C(OC(C)=O)C5NS(=O)(=O)[O-])C(OC(C)=O)C4OS(=O)(=O)[O-])C(OC(C)=O)C3NS(=O)(=O)[O-])C(OC(C)=O)C2OS(=O)(=O)[O-])C(OC(C)=O)C1NS(=O)(=O)[O-].[Na+].[Na+].[Na+].[Na+].[Na+].[Na+].[Na+].[Na+].[Na+].[Na+].[Na+] (centres undefined) | 165 | 10 | >943 | 0.53 | 0.59 | >847 |  |  |  |  |  | 
2 |  |  |  |  |  |  |  | COC1C(NC(C)=O)C(OC2C(C(=O)[O-])OC(OC3C(NC(C)=O)C(OC4C(C(=O)[O-])OC(C)C(O)C4O)OC(CO)C3OS(=O)(=O)[O-])C(O)C2O)OC(CO)C1OS(=O)(=O)[O-].[Na+].[Na+].[Na+].[Na+] (centres undefined) | > 500 |  |  | > 625 | > 625 |  | 1 |  |  |  |  | 
3 |  |  |  |  |  |  |  | CCCCCC(=O)OC/C(=C\C(=O)[O-])OC1OC(COS(=O)(=O)[O-])C(OC2OC(C(=O)[O-])C(OC3OC(COS(=O)(=O)[O-])C(OC4OC(C(=O)[O-])C(OC5OC(CS(=O)(=O)[O-])C(O)C(OC(=O)CCCCC)C5NS(=O)(=O)[O-])C(OC(=O)CCCCC)C4OS(=O)(=O)[O-])C(OC(=O)CCCCC)C3NS(=O)(=O)[O-])C(OC(=O)CCCCC)C2OS(=O)(=O)[O-])C(OC(=O)CCCCC)C1NS(=O)(=O)[O-].[Na+].[Na+].[Na+].[Na+].[Na+].[Na+].[Na+].[Na+].[Na+].[Na+].[Na+] (stereo in doubt; 3f) |  | 4 | >2500 |  |  | >500 |  | 7 | 100 | 0.2 | 1 | 
4 | 0.7 | 10.2 | 1.1 | 1.3 | 0.9 | 0.2 | 0.2 | CCCC(=O)OC/C(=C\C(=O)OCc1ccccc1)OC1OC(COS(=O)(=O)[O-])C(OC2OC(C(=O)OCc3ccccc3)C(OC3OC(COS(=O)(=O)[O-])C(OC4OC(C(=O)OCc5ccccc5)C(OC5OC(COS(=O)(=O)[O-])C(O)C(OC(=O)CCC)C5NS(=O)(=O)[O-])C(OC(=O)CCC)C4OS(=O)(=O)[O-])C(OC(=O)CCC)C3NS(=O)(=O)[O-])C(OC(=O)CCC)C2OS(=O)(=O)[O-])C(OC(=O)CCC)C1NS(=O)(=O)[O-].[Na+].[Na+].[Na+].[Na+].[Na+].[Na+].[Na+].[Na+] (centres undefined) | 1 | 4 | >1389 | 0.36 | 0.42 | >1190 |  |  |  |  |  | 1
5 |  |  |  |  |  |  |  | C=CCOC(=O)/C=C(\CO)OC1OC(COS(=O)(=O)[O-])C(OC2OC(C(=O)OCC=C)C(OC3OC(COS(=O)(=O)[O-])C(OC4OC(C(=O)OCC=C)C(OC5OC(COS(=O)(=O)[O-])C(O)C(O)C5NS(=O)(=O)[O-])C(O)C4OS(=O)(=O)[O-])C(O)C3NS(=O)(=O)[O-])C(O)C2OS(=O)(=O)[O-])C(O)C1NS(=O)(=O)[O-].[Na+].[Na+].[Na+].[Na+].[Na+].[Na+].[Na+].[Na+] (centres undefined) | 100 | 2 | >2500 | 0.2 | 1 | >500 |  |  |  |  |  | 3
6 |  |  |  |  |  |  |  | CCCCCC(=O)OC/C(=C\C(=O)[O-])OC1OC(COS(=O)(=O)[O-])C(OC2OC(C(=O)[O-])C(OC3OC(COS(=O)(=O)[O-])C(OC4OC(C(=O)[O-])C(OC5OC(CS(=O)(=O)[O-])C(O)C(OC(=O)CCCCC)C5NS(=O)(=O)[O-])C(OC(=O)CCCCC)C4OS(=O)(=O)[O-])C(OC(=O)CCCCC)C3NS(=O)(=O)[O-])C(OC(=O)CCCCC)C2OS(=O)(=O)[O-])C(OC(=O)CCCCC)C1NS(=O)(=O)[O-].[Na+].[Na+].[Na+].[Na+].[Na+].[Na+].[Na+].[Na+].[Na+].[Na+].[Na+] (stereo in doubt; 3h) |  | 6 | >5000 |  |  | >1250 |  | 3 | 50 | 0.1 | 0.4 | 
7 | 0.3 | 5.9 | 0.9 | 1.3 | 0.7 | 0.1 | 0.1 | CCCC(=O)OC/C(=C\C(=O)[O-])O[C@H]1O[C@H](COS(=O)(=O)[O-])[C@@H](O[C@@H]2O[C@@H](C(=O)[O-])[C@@H](O[C@H]3O[C@H](COS(=O)(=O)[O-])[C@@H](O[C@@H]4O[C@@H](C(=O)[O-])[C@@H](O[C@H]5O[C@H](CS(=O)(=O)[O-])[C@@H](O)[C@H](OC(=O)CCC)[C@H]5NS(=O)(=O)[O-])[C@H](OC(=O)CCC)[C@H]4OS(=O)(=O)[O-])[C@H](OC(=O)CCC)[C@H]3NS(=O)(=O)[O-])[C@H](OC(=O)CCC)[C@H]2OS(=O)(=O)[O-])[C@H](OC(=O)CCC)[C@H]1NS(=O)(=O)[O-].[Na+].[Na+].[Na+].[Na+].[Na+].[Na+].[Na+].[Na+].[Na+].[Na+].[Na+] (stereo in doubt; 4g) |  | 8.5 |  |  |  | >2141 |  | 31.9 |  |  | 0.17 | 
8 |  |  |  |  |  |  |  | CCCCCCCCOC(=O)/C=C(\CO)OC1OC(COS(=O)(=O)[O-])C(OC2OC(C(=O)OCCCCCCCC)C(OC3OC(COS(=O)(=O)[O-])C(OC4OC(C(=O)OCCCCCCCC)C(OC5OC(COS(=O)(=O)[O-])C(O)C(O)C5NS(=O)(=O)[O-])C(O)C4OS(=O)(=O)[O-])C(O)C3NS(=O)(=O)[O-])C(O)C2OS(=O)(=O)[O-])C(O)C1NS(=O)(=O)[O-].[Na+].[Na+].[Na+].[Na+].[Na+].[Na+].[Na+].[Na+] (stereo in doubt; 7f) | 4 | 3 | >714 | 0.7 |  | >454 |  |  |  |  | 1.1 | 18
9 | 1.5 | 150 | 11.7 | 17.9 | > 250 | 0.3 | 1.5 | O=C([O-])/C=C(\CO)OC1OC(COS(=O)(=O)[O-])C(OC2OC(C(=O)[O-])C(OC3OC(COS(=O)(=O)[O-])C(OC4OC(C(=O)[O-])C(OC5OC(COS(=O)(=O)[O-])C(O)C(O)C5NS(=O)(=O)[O-])C(O)C4OS(=O)(=O)[O-])C(O)C3NS(=O)(=O)[O-])C(O)C2OS(=O)(=O)[O-])C(O)C1NS(=O)(=O)[O-].[Na+].[Na+].[Na+].[Na+].[Na+].[Na+].[Na+].[Na+].[Na+].[Na+].[Na+] (stereo in doubt; 2a) |  | 4 | >327 |  |  | >80 |  | > 500 |  | 1.53 | 6.3 | 
10 |  |  |  |  |  |  |  | CC(=O)NC1C(OC2C(C(=O)[O-])OC(OC3C(COS(=O)(=O)[O-])OC(OC4C(C(=O)[O-])OC(OC5C(COS(=O)(=O)[O-])OC(O/C(=C/C(=O)[O-])CO)C(NC(C)=O)C5O)C(OS(=O)(=O)[O-])C4O)C(NC(C)=O)C3O)C(OS(=O)(=O)[O-])C2O)OC(COS(=O)(=O)[O-])C(O)C1O.[Na+].[Na+].[Na+].[Na+].[Na+].[Na+].[Na+].[Na+] (centres undefined) | 500 | 2.4 | >122 | 4.1 | 2.7 | >185 |  |  |  |  |  | 60
11 |  |  |  |  |  |  |  | COc1ccc(COC(=O)/C=C(\CO)OC2OC(COS(=O)(=O)[O-])C(OC3OC(C(=O)OCc4ccc(OC)cc4)C(OC4OC(COS(=O)(=O)[O-])C(OC5OC(C(=O)OCc6ccc(OC)cc6)C(OC6OC(COS(=O)(=O)[O-])C(O)C(O)C6NS(=O)(=O)[O-])C(O)C5OS(=O)(=O)[O-])C(O)C4NS(=O)(=O)[O-])C(O)C3OS(=O)(=O)[O-])C(O)C2NS(=O)(=O)[O-])cc1.[Na+].[Na+].[Na+].[Na+].[Na+].[Na+].[Na+].[Na+] (centres undefined) | > 100 | 4 | >5000 | 0.1 | 4.3 | >119 |  |  |  |  |  | > 100
12 |  |  |  |  |  |  |  | O=C(/C=C(\CO)OC1OC(COS(=O)(=O)[O-])C(OC2OC(C(=O)OCc3ccccc3)C(OC3OC(COS(=O)(=O)[O-])C(OC4OC(C(=O)OCc5ccccc5)C(OC5OC(COS(=O)(=O)[O-])C(O)C(O)C5NS(=O)(=O)[O-])C(O)C4OS(=O)(=O)[O-])C(O)C3NS(=O)(=O)[O-])C(O)C2OS(=O)(=O)[O-])C(O)C1NS(=O)(=O)[O-])OCc1ccccc1.[Na+].[Na+].[Na+].[Na+].[Na+].[Na+].[Na+].[Na+] (centres undefined) | 1 | 4 | >1515 | 0.33 | 0.4 | >1250 |  |  |  |  |  | 2
